In ChEMBL document CHEMBL1687733, “Topoisomerase I gene mutations at F270 in the large subunit and N184 in the small subunit contribute to the resistance mechanism of the unicellular parasite Leishmania donovani towards 3,3'-diindolylmethane” (Antimicrob Agents Chemother, 2009):
Activity calls are given as the source filed them.

What was measured:
Leishmania donovani [1] = assay: Antimicrobial activity against wild type Leishmania donovani AG83 transfected with drug-resistant Leishmania donovani LdDR50 topoisomerase 1 wild type large subunit and N184S mutant in small subunit assessed as inhibition of parasite growth at 20 uM after 24 hrs by MTT assay; type: functional; conditions: AG83, 24 h
How it was run: (§1)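 WT promastigotes transfected by electroporation with mutant large-subunit (pXG-HYG, hygromycin selection) and/or small-subunit (pXG-GFP2+, G418 selection) topoisomerase I genes. Grown with DIM 1–20 μM for 24 h; MTT read-out, growth as % of optical density of untreated WT parasites.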

[2] = Binding affinity to Leishmania donovani large subunit of topoisomerase 1b
Leishmania donovani [3] = assay: Ratio of KD for drug-resistant Leishmania donovani LdDR50 topoisomerase 1b to KD for wild type Leishmania donovani AG83 topoisomerase 1b
Leishmania donovani [4] = assay: Antimicrobial activity against wild type Leishmania donovani AG83 transfected with drug-resistant Leishmania donovani LdDR50 topoisomerase 1 F270L, K430N mutant in large subunit assessed as inhibition of parasite growth at 20 uM after 24 hrs by MTT assay; type: functional; conditions: AG83, 24 h; how it was run: as §1
[5] = Binding affinity to recombinant drug-resistant Leishmania donovani LdDR50 topoisomerase 1b large subunit F270L, K430N mutant and small subunit N184S mutant after 24 hrs by equilibrium dialysis method
How it was run: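 Recombinant His-tagged subunits expressed in E. coli BL21(DE3) pLysS, purified on Ni-NTA then phosphocellulose, reconstituted 1:1. Enzyme 200 μM with DIM 1–20 μM in 20 mM Tris-HCl pH 7.5, 50 mM NaCl, 10 mM MgCl2 for 30 min at 37°C, then dialysed (12–14 kDa cutoff) 24 h at 25°C. Free DIM measured by absorbance (ε 6.6 × 10^4 M−1); KD from saturation plot.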

Leishmania donovani [6] = assay: Inhibition of recombinant drug-resistant Leishmania donovani LdDR50 topoisomerase 1b large subunit F270L mutant and small subunit N184S mutant-mediated relaxation of supercoiled pBluescript SK(+) DNA at up to 50 uM after 30 mins using ethidium bromide staining
How it was run: (§2)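 Reconstituted recombinant enzyme (30 fmol) with 90 fmol supercoiled pBluescript SK(+) DNA (3:1 DNA:enzyme), 30 min at 37°C with DIM (1–50 μM for fully mutant enzyme; 10 μM for single-site mutants); 4% DMSO vehicle control. Products on 1% agarose, ethidium bromide (0.5 μg/ml) stained; supercoiled monomer band quantified.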

Leishmania donovani [7] = assay: Ratio of antimicrobial activity against drug-resistant Leishmania donovani LdDR50 to antimicrobial activity against wild type Leishmania donovani AG83; type: functional
How it was run: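 Cells washed twice in PBS, MTT added for 4 h, acidified isopropanol stop for 20 min at room temperature, A570 read. Growth expressed as % of untreated WT OD; three experiments.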

Leishmania donovani [8] = assay: Antimicrobial activity against wild type Leishmania donovani AG83 transfected with drug-resistant Leishmania donovani LdDR50 topoisomerase 1 K430N mutant in large subunit and wild type small subunit assessed as inhibition of parasite growth at 20 uM after 24 hrs by MTT assay; type: functional; conditions: AG83, 24 h; how it was run: as §1
[9] = tested on: T1, DNA topoisomerase type IB small subunit (Leishmania donovani (strain BPK282A1)), E9B7X3 [N184S]; assay: Effect on recombinant drug-resistant Leishmania donovani LdDR50 topoisomerase 1b small subunit N184S mutant-mediated cleavage of 25-mer duplex oligonucleotide at 20 uM after 30 mins by PAGE analysis
T1 sequence (whole entry): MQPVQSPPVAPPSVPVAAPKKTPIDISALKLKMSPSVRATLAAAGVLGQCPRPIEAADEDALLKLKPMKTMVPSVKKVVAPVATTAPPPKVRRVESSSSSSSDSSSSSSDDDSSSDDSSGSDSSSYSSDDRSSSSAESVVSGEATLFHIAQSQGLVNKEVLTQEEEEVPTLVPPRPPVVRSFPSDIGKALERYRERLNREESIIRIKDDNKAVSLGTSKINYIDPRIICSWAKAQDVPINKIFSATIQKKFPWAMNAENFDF
How it was run: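 5′-32P-labelled 25-mer duplex (10 nM) incubated with reconstituted mutant enzyme (0.2 μM, 20-fold molar excess) and DIM 5–20 μM for 30 min (Methods 37°C; legend 23°C). Stopped with SDS, trypsin-treated, resolved on 12% denaturing polyacrylamide-urea gel; cleaved 12-mer detected by autoradiography.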

Leishmania donovani [10] = assay: Antimicrobial activity against wild type Leishmania donovani AG83 transfected with drug-resistant Leishmania donovani LdDR50 topoisomerase 1 F270L, N184S mutant in large subunit assessed as inhibition of parasite growth at 20 uM after 24 hrs by MTT assay; type: functional; conditions: AG83, 24 h; how it was run: as §1
Leishmania donovani [11] = assay: Antimicrobial activity against wild type Leishmania donovani AG83 transfected with drug-resistant Leishmania donovani LdDR50 topoisomerase 1 F270Lmutant in large subunit assessed as inhibition of parasite growth at 20 uM after 24 hrs by MTT assay; type: functional; conditions: AG83, 24 h; how it was run: as §1
[12] = Binding affinity to Leishmania donovani small subunit of topoisomerase 1b
[13] = tested on: T2, Leishmania donovani [F270L,K430N]; assay: Inhibition of recombinant drug-resistant Leishmania donovani LdDR50 topoisomerase 1b wild type small subunit and large subunit F270L, K430N mutant-mediated relaxation of supercoiled pBluescript SK(+) DNA at up to 50 uM after 30 mins using ethidium bromide staining; how it was run: as §2
T2 sequence (whole entry): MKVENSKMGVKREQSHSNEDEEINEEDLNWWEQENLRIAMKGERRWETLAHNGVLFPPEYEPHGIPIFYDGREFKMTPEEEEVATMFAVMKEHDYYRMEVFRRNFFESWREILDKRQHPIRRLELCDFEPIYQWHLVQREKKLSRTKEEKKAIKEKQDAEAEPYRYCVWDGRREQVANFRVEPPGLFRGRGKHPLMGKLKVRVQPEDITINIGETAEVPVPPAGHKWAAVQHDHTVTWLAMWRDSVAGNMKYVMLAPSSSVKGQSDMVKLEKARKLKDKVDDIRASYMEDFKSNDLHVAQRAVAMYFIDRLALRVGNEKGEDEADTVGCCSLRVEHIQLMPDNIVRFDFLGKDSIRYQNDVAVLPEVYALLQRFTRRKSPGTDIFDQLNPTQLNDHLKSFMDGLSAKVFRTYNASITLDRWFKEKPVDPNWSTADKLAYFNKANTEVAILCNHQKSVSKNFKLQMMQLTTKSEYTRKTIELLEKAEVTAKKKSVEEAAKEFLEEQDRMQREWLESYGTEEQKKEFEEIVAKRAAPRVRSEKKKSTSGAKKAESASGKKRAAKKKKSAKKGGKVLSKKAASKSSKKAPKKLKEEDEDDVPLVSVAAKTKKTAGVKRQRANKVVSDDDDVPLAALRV

Leishmania donovani [14] = assay: Inhibition of recombinant Leishmania donovani AG83 topoisomerase 1b-mediated religation of 14-mer/25-mer suicide DNA substrate at 20 uM after […] by PAGE analysis
How it was run: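 For cleavage, the 5′-32P 14-mer/25-mer suicide substrate (5 nM) was incubated with 0.15 μM reconstituted enzyme at 23°C, with or without 20 μM DIM. Complexes were shifted to 30°C for 2 min. A 300-fold excess of 11-mer acceptor was added for 30, 60 and 120 s. Samples were stopped with 1% SDS, trypsinised, and run on a sequencing gel to read the 23-mer religated product.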

SMILES: c1ccc2c(Cc3c[nH]c4ccccc34)c[nH]c2c1 [ARUNDINE]
- inhibition at 20 µM (Leishmania donovani [1]): 91%
- Kd [2]: 428 nM
- Ratio (Leishmania donovani [3]): 25000
- inhibition at 20 µM (Leishmania donovani [4]): 34%
- Kd [5]: 240000 nM
- inhibition (Leishmania donovani [6]): inactive
- Ratio (Leishmania donovani [7]): 42
- inhibition at 20 µM (Leishmania donovani [8]): 94%
- Activity [9]: Active
- inhibition at 20 µM (Leishmania donovani [10]): 31%
- inhibition at 20 µM (Leishmania donovani [11]): 34%
- Kd [12]: 50 nM
- inhibition [13]: inactive
- inhibition (Leishmania donovani [14]): Active
